Source: PubChem BioAssay (Broad Institute)
MLL AF4-AF9 inh – blocks AF4 peptide binding to human AF9; P42568; AlphaScreen, biotin-AF4 peptide binding to FLAG-AF9; inhibition, % at 10 µM; hit rate 0.47% among 350,000; AID 651704;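 active = every replicate reaching a set inhibition limit, whatever the replicate mean, cut at about 25% in these data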;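 note: 0% = plate neutral control median and 100% = total signal loss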
FN deposit inh – fibronectin deposition inhibition; AH1F fibroblasts, Alexa488-fibronectin deposition fluorescence, overnight; inhibition, % at 12.6 µM; hit rate 0.086% among 350,000; AID 743247;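 active = mean inhibition across replicates of 30% or more, regardless of how many single replicates reach that level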;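 note: positive control wells lacked labelled fibronectin entirely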
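Assay system: AH1F fibroblasts / Quantity: 10000 cells per well / Medium: DMEM plus 2% serum, read in PBS / Reagent: labelled fibronectin 24 nM / Dosing: single dose, pinned / Times: 1 h cell attachment, overnight exposure to compound and label / Signal: fluorescence, ex 485 nm, em 525 nm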
PDI turbidity – blocks human protein disulfide isomerase activity; PDI insulin aggregation turbidity, A650, 90 min; inhibition, % at 10 µM; hit rate 0.052% among 350,000; AID 588391;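 active = mean inhibition across replicates of 30% or more, whatever share of single replicates reach that level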
ERp5 inh – ERp5 (human) disulfide isomerase inhibition; AID 651711; Q15084; hit rate 0.05% among 350,000; ERp5 insulin aggregation, absorbance 650 nm, 90 min; inhibition, % at 9.99 µM;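 active = mean replicate inhibition above about 25%, with every replicate also reaching it, limit read from the data, passing the limit was not always enough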
SIRT5 inh – sirtuin-5 (human) deacylase inhibition; Q9NXA8; hit rate 1.1% among 330,000; inhibition, % at 15 µM; Purified SirT5, succinyl-peptide AMC, trypsin-coupled fluorescence; in the data active = inhibition above about 15%
Target sequence (Q9NXA8 whole entry, looked up): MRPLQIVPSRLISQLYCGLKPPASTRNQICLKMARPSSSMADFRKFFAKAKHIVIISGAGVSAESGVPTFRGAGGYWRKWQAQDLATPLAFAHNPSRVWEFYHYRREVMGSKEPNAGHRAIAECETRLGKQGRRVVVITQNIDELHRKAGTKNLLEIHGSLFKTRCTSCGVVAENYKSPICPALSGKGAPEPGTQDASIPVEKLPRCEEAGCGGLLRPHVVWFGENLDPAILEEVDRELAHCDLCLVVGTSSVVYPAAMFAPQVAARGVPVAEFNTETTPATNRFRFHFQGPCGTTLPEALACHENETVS
* = called active by the depositor; nt = not tested or not shown; ! = not confirmed by another sample. Only some compounds are listed: those with a hit (about 1.3% of all), similar ones and a draw of the others.

SMILES	MLL AF4-AF9 inh	FN deposit inh	PDI turbidity	ERp5 inh	SIRT5 inh
COc1ccc(-c2nc(C#N)c(N3CCCCC3)o2)cc1	4	-7	6	-1	-13
C[C@H](CO)N1C[C@H](C)[C@H](CN(C)Cc2ccc3c(c2)OCO3)Oc2ccc(NC(=O)Cn3cnnn3)cc2CC1=O	0	nt	nt	-2	-5
COc1ccc2c3c(n(C)c2c1)[C@H](CO)N(Cc1ccc(Cl)cc1)CC31CCN(CC2CC2)CC1	30*	16	nt	-6	4
COc1ccc(-c2ccccc2)cc1NC(=O)C1(C)CCN1C(=O)C(C)C (stereo unspecified)	0	8	-2	2	22*
CN(C)c1ccc(N=Nc2ccc(S(N)(=O)=O)cc2)cc1	0	3	-2	5	1
O=C(COc1ccccc1)NCC(c1ccco1)N1CCN(c2ccc(F)cc2)CC1 (stereo unspecified)	6	3	-2	3	19*
O=C(CN1CCCC1)Nc1ccc(Oc2ccc(NC(=O)CN3CCCC3)cc2)cc1	nt	30*	-4	nt	nt
NC(Cc1ccc(O)c([N+](=O)[O-])c1)C(=O)O (stereo unspecified)	nt	2	2	nt	nt
Cc1c2cc(O)c(=O)cc-2oc2cc(O)c(O)cc12	20	nt	-6	-4	29*
CC(=O)c1c(C)[nH]c(C(=O)OCC(=O)Nc2cc(S(=O)(=O)N3CCCC3)ccc2Cl)c1C	nt	-2	-10	nt	nt
CCCCn1c(N)c(N(CC(C)C)C(=O)CSCc2ccc(Cl)c(Cl)c2)c(=O)[nH]c1=O	-1	1	-6	3	17*
C[C@@H]1CCCCO[C@@H](CN(C)S(=O)(=O)c2ccc(Cl)cc2)[C@H](C)CN([C@@H](C)CO)C(=O)c2cc(NS(=O)(=O)c3ccccc3)ccc2O1	1	-11	nt	6	21*
CCO/C=C1/C(=O)N(Cc2ccccc2)C(=O)c2ccccc21	5	-11	5	0	26*
COCCCNC(=O)c1ccc2c(=O)n(Cc3ccc4c(c3)OCO4)c(=S)[nH]c2c1	nt	-16	0	nt	nt
COC(=O)c1c(C(C)=O)c(C)n(C)c1C	-1	-3	10	4	16*
C[C@H](CO)N1C[C@H](C)[C@@H](CN(C)Cc2ccc(Cl)c(Cl)c2)Oc2ccc(NC(=O)Nc3cccc4ccccc34)cc2CC1=O	2	nt	nt	3	13
Cc1ccc(CNc2ccc(N3CCOCC3)cc2)s1	nt	nt	-1	nt	nt
C[C@@H]1CN([C@H](C)CO)C(=O)c2cc(/C=C/c3ccccc3)cnc2O[C@H]1CN(C)S(=O)(=O)c1ccc(F)cc1	3	2	nt	-5	5
Cc1ccc(NC(=O)Cn2nnc(C(=O)NCc3cccs3)c2N)c(C)c1	-3	-4	-3	nt	-2
Cc1c(NS(=O)(=O)c2ccc(N=NN(C)C)cc2)c(=O)n(-c2ccccc2)n1C	-2	0	0	3	18*
C[C@@H]1CN([C@H](C)CO)C(=O)c2cc(-c3cccc(C#N)c3)cnc2O[C@H]1CN(C)Cc1cncnc1	0	6	nt	75*	-7
C[C@H]1CN([C@@H](C)CO)S(=O)(=O)c2ccc(-c3ccc(C#N)cc3)cc2O[C@@H]1CN(C)Cc1cccc(F)c1	0	nt	nt	12	16*
CCc1nc2ccc(C(=O)NCCOc3ccc(OC)cc3)cn2c1N(C)Cc1ccc(N(C)C)cc1	14	nt	5	8	-2
Oc1ccc2c(c1)OCC1(O)Cc3cc(O)c(O)cc3C21 (stereo unspecified)	26*	nt	nt	4	2
Cc1cccc(NC(=O)c2ccc(S(=O)(=O)N3CCCCC3)cc2)n1	-384	38*	-3	1	nt
SMILES	MLL AF4-AF9 inh	FN deposit inh	PDI turbidity	ERp5 inh	SIRT5 inh
C[C@H](CO)N1C[C@H](C)[C@@H](CN(C)Cc2ccncc2)Oc2ncc(-c3cccc(C#N)c3)cc2C1=O	-1	-31	nt	-3	nt
COc1ccc(CC(N)c2csc(NC(=O)Nc3cc(OC)ccc3OC)n2)cc1 (stereo unspecified)	31*	-8	13	5	0
COc1ccc2c3c(n(C)c2c1)[C@H](CO)NCC31CCN(Cc2ccc(-c3ccccn3)cc2)CC1	30*	nt	nt	11	nt
C[C@@H]1CN([C@H](C)CO)C(=O)c2cc(NC(=O)Nc3ccccc3)ccc2O[C@@H]1CN(C)Cc1ccccc1	4	-7	nt	-5	18*
C[C@H]1CN([C@@H](C)CO)C(=O)Cc2cc(NC(=O)CCCCCC(=O)Nc3ccccc3N)ccc2O[C@@H]1CN(C)CC1CCCCC1	-1	-11	nt	2	8
O=C(Cc1cccnc1)N[C@@H]1CC[C@H](CCn2cc(-c3ccccc3F)nn2)O[C@@H]1CO	-1	nt	nt	-1	-1
FC(F)Sc1ccc(NC(=S)NCC2CCCCC2)cc1	2	nt	-3	-1	-2
O=[N+]([O-])c1c(Nc2ccccc2)ccc2nonc12	nt	8	-15	nt	nt
Cc1cc(C)n(-c2cc(=O)n(C)c(=O)n2C)n1	nt	nt	18	nt	nt
N=C1/C(=C/c2ccc(-c3cccc(C(=O)O)c3)o2)C(=O)N=C2SC(CC(=O)N3CCOCC3)=NN12	-11	5	-16	3	22*
Cc1cc(N=Nc2ccc(C)c(N=Nc3cc(C)c(N)cc3N)c2)c(N)cc1N	63*	-5	4	4	1
O=C(Cn1nc(-c2ccccc2)c2ccccc2c1=O)Nc1ccc2c(c1)nc1n2CCOC1	nt	4	-2	nt	nt
C/C=C/c1ccc2c(c1)O[C@@H](CN(C)C(=O)c1ccc3c(c1)OCO3)[C@H](C)CN([C@@H](C)CO)S2(=O)=O	4	-26	nt	-3	0
O=C(CCc1nc2ccccc2[nH]1)Nc1ccccc1F	-1	-9	nt	7	-8
CC(C)NC(=O)N(C)C[C@H]1OCCCC[C@@H](C)Oc2ccc(NC(=O)NC3CCCCC3)cc2C(=O)N([C@H](C)CO)C[C@H]1C	-10	-2	nt	2	2
COc1ccc(C2=NOC(COc3ccc([N+](=O)[O-])cc3)C2)cc1 (stereo unspecified)	-2	-1	-2	4	0
